Drawing on ChEMBL document CHEMBL3085652, “Synthesis and antiproliferative activity of α-branched α,β-unsaturated ketones” (2013), this text covers GI50 for 3 compounds.

Assay type in all cases: functional
One experiment has as its system T47D. Kind of experiment: Growth inhibition of human T47D cells after 48 hrs by SRB assay. Put shortly:
(§1)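 Cells from an academic source, kept in 25 cm² flasks in RPMI 1640 with 5% heat-inactivated fetal calf serum. Dosing began day 1 after plating, in triplicate at several dilutions across […]. Vehicle controls got DMSO 0.25% v/v. After 48 h exposure, cells were fixed with ice-cold 50% w/v TCA for 60 min at 4 °C and stained by SRB. OD was read at 492 nm, corrected for medium-only background, and GI50 was derived from dose-response data.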

The nature of experiment [1]: Growth inhibition of human HBL100 cells after 48 hrs by SRB assay. The note with it: HBL-100, 48 h. In short, it runs like this: as §1
A further experiment concerns HeLa. Put plainly: Growth inhibition of human HeLa cells after 48 hrs by SRB assay. Put shortly: as §1
The next experiment concerns WiDr. Put plainly: Growth inhibition of human WiDr cells after 48 hrs by SRB assay. Put shortly:
as §1

Another experiment concerns SW1573. Kind of experiment: Growth inhibition of human SW1573 cells after 48 hrs by SRB assay. The note with it: SW1573, 48 h. In short, it runs like this:
as §1

Consider `O=C(OC/C(=C/c1ccccc1[N+](=O)[O-])C(=O)c1ccccc1)c1ccccc1`, for which the 50% growth inhibitory concentration (GI50) in the experiment on T47D was 18 µM; in experiment [1] it was greater than 100 µM; in the experiment on HeLa, 30 µM; with WiDr, 21 µM; with SW1573, greater than 100 µM.

On to `CC(=O)OC/C(=C\c1ccccc1)C(=O)c1ccccc1`, for which the GI50 in the experiment on T47D amounted to 16 µM; in experiment [1], 17 µM; in the experiment on HeLa, 20 µM; with WiDr, 17 µM; in the experiment with SW1573, 4.8 µM.

As to `CC(=O)OC/C(=C\C1CCCCC1)C(=O)c1ccc(Cl)cc1`, the GI50 was 18 µM with T47D; 31 µM in experiment [1]; 24 µM in the experiment with HeLa; 21 µM with WiDr; 18 µM in the experiment with SW1573.
